This note sets out measurements from ChEMBL document CHEMBL4334491, “Discovery of Benzamidine- and 1-Aminoisoquinoline-Based Human MAS-Related G-Protein-Coupled Receptor X1 (MRGPRX1) Agonists” (J Med Chem, 2019).

For data set [1], the target named is T1, Mas-related G-protein coupled receptor member X1 (Homo sapiens, UniProt Q96LB2). The data set is described as follows: Agonist activity at human MrgprX1 expressed in HEK293 cells incubated for 2 mins by Fluo4AM dye based FLIPR assay. The class given is cell-based. The method, boiled down: (§1)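 HEK293 cells stably expressing human MrgprX1 were plated at 25,000/well and grown 2 days. They were loaded with 2 μM Fluo-4 AM plus 1% Trypan Red in HBSS for 50 min at 37°C, then equilibrated 10 min at room temperature. Serially diluted compounds in HBSS were added, with BAM8-22 as positive control. FLIPR imaging ran 2 min, read as max–min fluorescence. EC50 is mean ± SD of ≥4 experiments.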
T1 sequence (Q96LB2 whole entry): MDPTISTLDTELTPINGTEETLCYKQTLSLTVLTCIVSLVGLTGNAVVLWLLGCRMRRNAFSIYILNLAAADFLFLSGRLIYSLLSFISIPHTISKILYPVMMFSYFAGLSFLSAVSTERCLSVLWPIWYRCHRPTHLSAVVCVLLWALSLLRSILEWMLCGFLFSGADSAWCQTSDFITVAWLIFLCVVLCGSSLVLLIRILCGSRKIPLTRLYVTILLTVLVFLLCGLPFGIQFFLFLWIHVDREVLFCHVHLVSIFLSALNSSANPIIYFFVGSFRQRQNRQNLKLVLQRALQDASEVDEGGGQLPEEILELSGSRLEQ

In data set [2] the target is T1, Mas-related G-protein coupled receptor member X1. The experiment in a line: Agonist activity at human MrgprX1 expressed in HEK293 cells incubated for 2 mins by Fluo4AM dye based FLIPR assay relative to BAM8-22. The data set is classed as cell-based. In outline:
as §1

Data set [3] shares this target. The experiment in a line: Agonist activity at human MRGPRX1 in DRG neurons obtained from humanized MrgprX1 mouse assessed as inhibition of high-voltage-activated Ca2+ currents 10 uM at -80 mV holding potential. The class given is functional. The method, boiled down:
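DRG neurons from 3–4-week-old humanized MrgprX1 mice were dispase/collagenase-dissociated, cultured with NGF and GDNF, and used after 20–40 h. Whole-cell patch clamp was done in Ba2+/NMDG extracellular solution, pH 7.4, at 21–23°C. Cells were held at −80 mV, stepped to −40 mV, then −60 mV, then −10 mV for 40 ms to evoke HVA currents. Compound was bath-applied; P/4 leak subtraction.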

Data set [4] has the same target. The data set is described as follows: Agonist activity at human MrgprX1 expressed in HEK293 cells up to 100 uM incubated for 2 mins by Fluo4AM dye based FLIPR assay relative to BAM8-22. The class given is cell-based. The method, boiled down:
as §1

The target in data set [5] is Mu-type opioid receptor (Rattus norvegicus, UniProt P33535). The data set is described as follows: Displacement of [3H]DAMGO from mu opioid receptor in rat brain after 60 mins by liquid scintillation counting method. The class given is tissue-based.
Chain of Mu-type opioid receptor (P33535 whole entry): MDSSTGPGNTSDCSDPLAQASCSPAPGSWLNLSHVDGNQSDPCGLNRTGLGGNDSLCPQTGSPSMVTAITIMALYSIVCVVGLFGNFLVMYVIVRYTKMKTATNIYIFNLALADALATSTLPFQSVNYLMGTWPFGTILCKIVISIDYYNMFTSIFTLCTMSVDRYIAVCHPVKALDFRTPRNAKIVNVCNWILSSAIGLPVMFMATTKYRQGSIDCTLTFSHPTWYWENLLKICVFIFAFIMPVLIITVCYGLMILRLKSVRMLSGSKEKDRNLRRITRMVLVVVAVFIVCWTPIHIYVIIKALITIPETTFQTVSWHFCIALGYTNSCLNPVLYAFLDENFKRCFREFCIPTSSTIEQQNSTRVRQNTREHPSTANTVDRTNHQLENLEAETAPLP
Data set [6] concerns the target Kappa-type opioid receptor (Rattus norvegicus, UniProt P34975). The experiment in a line: Displacement of [3H]U-69,593 from kappa opioid receptor in rat brain after 60 mins by liquid scintillation counting method. The data set is classed as tissue-based. A general note: In a radioligand displacement assay an active substance lowers the binding of a labelled ligand.

The nature of data set [7]: Half life in mouse liver microsomes. The data set is classed as ADME, Microsome. A general note: Microsomes from liver hold many membrane-bound enzymes, among them those of drug oxidation.
Data set [8] is described as follows: AUC in CD1 mouse spinal cord at 10 mg/kg, iv administered as single dose by LC-MS/MS analysis. The following applies: in vivo. The class given is ADME, organism-based. In outline: (§2)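 Male CD1 mice (25–30 g) received a single 10 mg/kg iv dose, n=3 per time point, and were killed by CO2 at set times. Plasma came from cardiac-puncture blood spun at 3,000 g for 15 min. Spinal cords were flash frozen. Samples were extracted in acetonitrile with losartan internal standard and quantified by LC/MS/MS. Calibration covered 0.01–10 nmol/mL, built with 1/x-weighted linear regression in naive matrix.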

For data set [9], the target named is T2, Mas-related G-protein coupled receptor member X1 (Mus musculus) (UniProt Q8CIP3).
T2 sequence (whole entry): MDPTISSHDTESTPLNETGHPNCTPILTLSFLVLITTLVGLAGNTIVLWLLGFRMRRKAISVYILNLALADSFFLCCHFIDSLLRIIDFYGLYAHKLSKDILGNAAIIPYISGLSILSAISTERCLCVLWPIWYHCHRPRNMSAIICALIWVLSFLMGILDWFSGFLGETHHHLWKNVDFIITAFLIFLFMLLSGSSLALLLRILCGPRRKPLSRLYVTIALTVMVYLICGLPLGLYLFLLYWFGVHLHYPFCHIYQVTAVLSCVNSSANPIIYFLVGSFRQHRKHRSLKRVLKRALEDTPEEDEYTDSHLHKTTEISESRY
The experiment in a line: Agonist activity at mouse MRGPRC11 expressed in KNRK cells at 40 uM by Fura2-AM dye based FLIPR assay. The data set is classed as cell-based.

A short description of data set [10]: Selectivity index, ratio of Ki for [3H]U-69,593 from kappa opioid receptor in rat brain after 60 mins by liquid scintillation counting method to EC50 for agonist activity at human MrgprX1 expressed in HEK293 cells incubated for 2 mins by Fluo4AM dye based FLIPR assay. The class given is cell-based.
The nature of data set [11]: Half life in CD1 mouse at 10 mg/kg, iv administered as single dose by LC-MS/MS analysis. The class given is ADME, organism-based. The following applies: in vivo. In outline: as §2
The nature of data set [12]: Selectivity index, ratio of Ki for displacement of [3H]DADLE from delta opioid receptor in rat brain after 60 mins by liquid scintillation counting method to EC50 for agonist activity at human MrgprX1 expressed in HEK293 cells incubated for 2 mins by Fluo4AM dye based FLIPR assay. The data set is classed as cell-based.
The target of data set [13] is Delta-type opioid receptor (Rattus norvegicus, UniProt P33533). The data set is described as follows: Displacement of [3H]DADLE from delta opioid receptor in rat brain after 60 mins by liquid scintillation counting method. The class given is tissue-based.
Chain of Delta-type opioid receptor (P33533 whole entry): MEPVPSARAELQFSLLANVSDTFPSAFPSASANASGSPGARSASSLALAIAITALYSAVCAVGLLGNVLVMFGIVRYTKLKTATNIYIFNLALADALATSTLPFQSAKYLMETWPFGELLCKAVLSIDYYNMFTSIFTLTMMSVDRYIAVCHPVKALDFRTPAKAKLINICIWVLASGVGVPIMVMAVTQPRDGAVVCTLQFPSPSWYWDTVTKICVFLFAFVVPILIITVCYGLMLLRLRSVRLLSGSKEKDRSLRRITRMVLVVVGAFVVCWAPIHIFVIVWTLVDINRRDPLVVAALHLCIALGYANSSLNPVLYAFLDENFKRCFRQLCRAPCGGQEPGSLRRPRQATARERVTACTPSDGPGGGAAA
Data set [14] can be described thus: Selectivity index, ratio of Ki for displacement of [3H]DAMGO from mu opioid receptor in rat brain after 60 mins by liquid scintillation counting method to EC50 for agonist activity at human MrgprX1 expressed in HEK293 cells incubated for 2 mins by Fluo4AM dye based FLIPR assay. The class given is cell-based.
Data set [15] can be described thus: Ratio of AUC in spinal cord to AUC in plasma of CD1 mouse at 10 mg/kg, iv administered as single dose by LC-MS/MS analysis. The data set is classed as ADME, organism-based. The method, boiled down: as §2
The nature of data set [16]: AUC in CD1 mouse plasma at 10 mg/kg, iv administered as single dose by LC-MS/MS analysis. The data set is classed as ADME, organism-based. The following applies: in vivo. In outline: as §2
Data set [17] concerns the target T1, Mas-related G-protein coupled receptor member X1. The experiment in a line: Agonist activity at human MRGPRX1 in DRG neurons obtained from humanized MrgprX1 mouse assessed as inhibition of high-voltage-activated Ca2+ currents 5 uM at -80 mV holding potential. The class given is functional. In outline: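 DRG neurons from 3–4-week-old MrgprX1 mice, enzyme-dissociated, cultured with NGF and GDNF and used at 20–40 h. Whole-cell patch clamp of MrgprA3-GFP neurons at 21–23 °C in NMDG-Cl/5 mM BaCl2 bath, pH 7.4. Holding −80 mV, step to −40 mV 20 ms, −60 mV 20 ms, then −10 mV 40 ms evoking HVA current. P/4 leak subtraction. Currents compared before/after bath application.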

The source made the active and inactive calls. The rule behind the calls is not given here. A value given as a limit tells only on which side of the number the result lay.

Chain of Kappa-type opioid receptor (P34975 whole entry): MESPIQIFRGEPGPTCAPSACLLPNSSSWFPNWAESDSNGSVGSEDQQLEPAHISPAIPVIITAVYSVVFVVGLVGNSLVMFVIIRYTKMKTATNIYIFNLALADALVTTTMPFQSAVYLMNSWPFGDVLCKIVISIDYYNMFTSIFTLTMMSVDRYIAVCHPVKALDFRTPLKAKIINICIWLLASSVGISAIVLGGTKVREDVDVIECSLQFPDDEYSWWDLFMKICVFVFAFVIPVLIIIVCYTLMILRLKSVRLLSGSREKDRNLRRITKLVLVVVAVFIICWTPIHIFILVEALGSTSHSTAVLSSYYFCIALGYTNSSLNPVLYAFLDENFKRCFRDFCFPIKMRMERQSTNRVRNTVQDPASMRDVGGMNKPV

As usually defined, the EC50 is the midpoint of the concentration-response curve. As a reminder, the Emax is the size of the effect at its maximum, as opposed to the concentration needed. `COc1ccccc1S(=O)(=O)Nc1ccc(C)cc1Oc1cccc(C(=N)N)c1` registered an EC50 in data set [1] of 3.6 µM. The Emax in [2] was greater than 95%.
The matching figures for `COc1ccccc1S(=O)(=O)Nc1ccc(C)cc1Oc1ccccc1C(=N)N`: 23 µM and greater than 95%.
The corresponding values for `CCCCS(=O)(=O)Nc1cc(C)ccc1Oc1ccc(C(=N)N)cc1` are 0.92 µM and greater than 95%.
`Cc1ccc(NS(=O)(=O)c2ccccc2OC(F)(F)F)c(Oc2ccc(C(=N)N)cc2)c1`: in data set [1], the EC50 was determined as 0.15 µM. In data set [2], this compound displayed an Emax greater than 95%.
In data set [1], `COc1cc(CNc2ccc(C(=N)N)cc2)ccc1OCc1ccccc1` displayed an EC50 of 0.51 µM. The inhibition entry in data set [3] was “Active”. The Emax in data set [2] was greater than 95%.
As to `COc1ccccc1S(=O)(=O)Nc1ccc(C)cc1Oc1ccc2sc(N)nc2c1`, in [4], the result was inactive. This compound gave an EC50 in data set [1] greater than 100 µM.
The compound `Cc1ccc(S(=O)(=O)Nc2ccc(C)cc2Oc2ccc(C(=N)N)cc2)cc1` registered an EC50 in [1] of 0.16 µM. The same compound gave an Emax in data set [2] greater than 95%.
The corresponding values for `CCCCS(=O)(=O)Nc1ccccc1Oc1ccc(C(=N)N)cc1` are 0.3 µM and greater than 95%.
In the case of `COc1cc(CNc2ccccc2C(=N)N)ccc1OCc1ccccc1`, the result in data set [4] was inactive. In addition, the EC50 in [1] was greater than 100 µM. For the same compound, the inhibition entry in data set [3] was “inactive”.
Regarding `Cc1ccc(NS(=O)(=O)c2ccc(F)cc2)c(Oc2ccc(C(=N)N)cc2)c1`, a half-maximal response in [1] (EC50) required 2.1 µM. The same compound yielded an Emax in data set [2] greater than 95%.
The matching figures for `COc1cc(CNc2ccc(C(=N)N)cc2)ccc1OCCC(C)C`: 1.9 µM and greater than 95%.
As a reminder, the Ki is the equilibrium dissociation constant of an inhibitor or competing ligand from its target. A high value points to lower affinity. What is called half-life is the time in which the quantity being followed falls by half. High values mean slow decline, low ones rapid decline. By Kp is commonly meant the ratio of the level in a tissue or fluid to that in plasma or blood. In the case of `COc1ccccc1S(=O)(=O)Nc1ccc(C)cc1Oc1ccc2c(N)nccc2c1`, the results for the Ki in data set [5], in data set [6] and in [13] were 3.73 µM, 12.1 µM and 2.47 µM, respectively. Further, the EC50 in data set [1] was determined as 0.05 µM. Moreover, the half-life is less than 15 min in [7] and 19.8 min in data set [11]. For the same compound, the AUC in data set [8] was 5.66 nmol·h/g; in data set [16] it was 0.9 µM·h. Moreover, in data set [9], the result was inactive. Besides, the Ratio in data set [10] came out at 242; in data set [12], 50; in [14], 75. This compound also registered an Emax in data set [2] greater than 95%. Also, the partition ratio (Kp) in [15] stood at 6.3.
Take `CCCCS(=O)(=O)Nc1ccc(C)cc1Oc1ccc(C(=N)N)cc1`: the EC50 in data set [1] was found to be 2.2 µM. This compound displayed an Emax in [2] greater than 95%.
As to H-VGRPEWWMDYQKRYG-OH, the inhibition result in data set [17] is “Active”.
In the case of `COc1cc(CNc2ccc3c(N)nccc3c2)ccc1OCc1ccccc1`, a half-maximal response in data set [1] (EC50) required 3.7 µM. Further, in data set [2], the Emax was greater than 95%.
Regarding `COc1cc(CNc2ccc(C(=N)N)cc2)ccc1OCc1ccsc1`, the EC50 in [1] worked out at 0.29 µM. Also, the Emax in data set [2] is greater than 95%.
The matching figures for `COc1cc(CNc2ccc(C(=N)N)cc2)ccc1OCc1cccnc1`: 5.2 µM and greater than 95%.
As for `COc1cc(CNc2ccc(C(=N)N)cc2)ccc1OCc1ccc(-n2cccc2)cc1`, the EC50 in data set [1] was 0.68 µM. In data set [2], this compound came in with an Emax greater than 95%.
The corresponding values for `COc1cc(CNc2cccc(C(=N)N)c2)ccc1OCc1ccccc1` are 3.3 µM and greater than 95%.
Turning to `COc1ccccc1S(=O)(=O)Nc1ccc(C)cc1Oc1ccc(C(=N)N)cc1`, the Ki in [5] was found to be 0.0727 µM; in [6] it was 1.43 µM; in [13], 0.22 µM. In addition, in [1], it took 0.1 µM to reach a half-maximal effect (EC50). In data set [2], this compound yielded an Emax greater than 95%.
As to `N=C(N)c1ccc(NCc2ccc(OCc3ccccc3)cc2)cc1`, in [1], the response was half-maximal at 5.2 µM (EC50). Besides, in [2], the Emax was greater than 95%.
